Screening data from PubChem.
A selection: hits, their analogues and other compounds. The true share with any hit is near 3.6%.
ATG4B inh – ATG4B (human) cysteine protease inhibition; Q9Y4P1; ATG4B cleavage of LC3-PLA2, NBD-HPC fluorescence, 1 h; inhibition, % at 8.33 µM; hit rate 0.51% among 340,000; in the data active = inhibition above about 40%
SENP1 inh – SENP1 (human) catalytic domain inhibition; Q9P0U3; recombinant SENP1 catalytic domain, CyPet-SUMO1-YPet FRET cleavage; inhibition, % at 10 µM; hit rate 0.21% among 360,000;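 active = inhibition at least 30% at 10 µM, raw YFP signal under a set limit, fluorescence ratio 0.5 to 1.5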
Target sequence (Q9P0U3 419-644 limits assumed): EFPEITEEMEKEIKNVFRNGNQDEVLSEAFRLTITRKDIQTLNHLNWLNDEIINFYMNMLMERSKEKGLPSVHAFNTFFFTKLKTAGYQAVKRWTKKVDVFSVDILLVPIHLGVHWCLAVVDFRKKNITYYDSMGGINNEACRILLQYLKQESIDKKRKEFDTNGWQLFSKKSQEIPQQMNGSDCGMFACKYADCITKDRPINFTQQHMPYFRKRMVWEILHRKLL
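Test system: human SENP1 catalytic domain; medium: Tris pH 8 buffer plus EDTA, NaCl, BME, BSA, NP40, catalase; incubation: 50 min reaction at room temperature; technique: FRET, CFP and YFP emission; controls: no-enzyme low control and enzyme-plus-DMSO high control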
UCH37 DUB inh – blocks the human deubiquitinase UCH37; Q9Y5K5; purified proteasome/UCH37, Ub-AMC cleavage fluorescence; inhibition, % (concentration not given with the values); hit rate 0.33% among 330,000; AID 588478;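 active = mean inhibition over replicate wells above about 20%, limit read from the data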
Target sequence (Q9Y5K5 whole entry, looked up): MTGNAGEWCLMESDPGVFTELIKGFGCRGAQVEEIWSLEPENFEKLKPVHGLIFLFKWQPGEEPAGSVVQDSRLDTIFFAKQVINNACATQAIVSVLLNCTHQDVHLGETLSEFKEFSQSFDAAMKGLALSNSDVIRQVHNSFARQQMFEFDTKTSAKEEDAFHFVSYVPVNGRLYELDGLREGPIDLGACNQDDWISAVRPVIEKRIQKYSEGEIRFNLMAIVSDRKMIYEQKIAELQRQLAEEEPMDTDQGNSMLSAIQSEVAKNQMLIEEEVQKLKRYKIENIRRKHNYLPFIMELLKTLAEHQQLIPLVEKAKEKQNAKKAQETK
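Material: human UCH37 enzyme supplied as purified proteasome complex / Amount: 0.15 nM proteasome as dispensed / Buffer or medium: pH 7.4 Tris-HCl (50 mM) with ovalbumin, ATP-MgCl2, DTT / Times: preincubation 30 min, reaction 25 min, room temperature / Technique: AMC fluorescence from Ub-AMC cleavage, excitation 355 nm, emission 460 nm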
NadD block – inhibitors of Staphylococcus aureus NadD | hit rate 0.78% among 360,000 | inhibition, % at 20 µM | purified NadD enzyme, colorimetric absorbance read-out; in the data active = inhibition above about 26%
NR3A LBD binder – modulators (binders) of human NR3A ligand-binding domain; NR3A LBD differential scanning fluorimetry, Tm shift; 0% = protein alone, 100% = glycine-bound protein; AID 1259313; Tm shift relative to glycine control, % at 25 µM; hit rate 2.5% among 340,000;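 active = melting temperature shift of at least 10% of the positive control shift, at one fixed dose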
Large screens that a line does not name were inactive.

CC(=O)NS(=O)(=O)c1ccc(NC(=O)C2c3ccccc3Oc3ccccc32)cc1	NR3A LBD binder 11.1
C=CCNC(=S)N/N=C/c1ccc(-c2ccc(Br)cc2)o1	NR3A LBD binder 16 (no result: UCH37 DUB inh)
CCc1ccc2c(CN3CCc4ccccc43)cc(=O)oc2c1	none
COc1ccc(NC(=O)COC(=O)Cc2c[nH]c3ccccc23)cc1Cl	NR3A LBD binder 20
O=C(NCCc1c[nH]c2ccccc12)c1cc(Cl)c2c(c1)OCO2	NR3A LBD binder 30
Cc1c(C(=O)N/N=C/c2ccc(N(C)C)cc2)[nH]c2ccc(Cl)cc12	NR3A LBD binder 27 (no result: UCH37 DUB inh)
COc1ccc(-n2cnc(=S)[nH]c2=S)cc1	NR3A LBD binder 18
CC(C)(C)OC(=O)NCc1ccc(NC(=O)c2nc[nH]c2C(=O)NCCCCNC(=O)c2[nH]cnc2C(=O)Nc2ccc(CNC(=O)OC(C)(C)C)cc2)cc1	none (no result: UCH37 DUB inh)
O=C(O)COc1ccc(/C=N/NC(=O)c2cn(-c3ccccc3)nc2-c2ccccc2)cc1	none (no result: UCH37 DUB inh)
COc1ccc(C#Cc2ccc3c(c2)c(=O)c2ccccc2n3C)cc1	NR3A LBD binder 12
COc1ccccc1-c1c(-c2ccc(OCC(=O)NN)cc2O)n[nH]c1C(F)(F)F	none
CC(=O)Nc1ccc(S(=O)(=O)Nc2nccc(/C=C/c3ccc(Cl)cc3)n2)cc1	NR3A LBD binder 12
O=C(O)c1ccc(NN=CC2=Cc3ccccc3OC2)cc1	none (no result: ATG4B inh, SENP1 inh, NadD block, NR3A LBD binder)
CCOC(=O)c1c(NC(=O)CSc2nnc(-c3ccc(OC)cc3)o2)sc2c1CCC2	none
Cc1ccc2cc(C#N)c(N3CCCN(S(=O)(=O)c4ccccc4)CC3)nc2c1C	NR3A LBD binder 11
COc1cc(C(=O)NCC(=O)NN=Cc2ccc(-c3ccc([N+](=O)[O-])cc3)o2)cc(OC)c1OC	none (no result: ATG4B inh, SENP1 inh, NadD block, NR3A LBD binder)
COc1cc(C=NNC(=O)/C(=C\c2ccc3c(c2)OCO3)NC(=O)c2ccccc2)ccc1O	none (no result: ATG4B inh, SENP1 inh, NadD block, NR3A LBD binder)
Cc1c(C(=O)O)oc2c1C(=NO)CCC2	none (no result: ATG4B inh, SENP1 inh, NadD block, NR3A LBD binder)
CC(C)OC(=O)NCCOC(=O)Nc1ccc(Cl)cc1	NR3A LBD binder 25
O=C(NN=Cc1c[nH]c2ccccc12)C1CC1c1ccccc1 (stereo not drawn)	none (no result: ATG4B inh, SENP1 inh, NadD block, NR3A LBD binder)
COc1ccc(C(=O)COC(=O)/C=C/c2ccc(S(=O)(=O)Nc3cccc(S(N)(=O)=O)c3)cc2)cc1	NR3A LBD binder 11 (no result: UCH37 DUB inh)
CC(=NNC(=O)CNC(=O)c1cccnc1)c1ccco1	none (no result: ATG4B inh, SENP1 inh, NadD block, NR3A LBD binder)
COc1cc(/C=C/C(=O)c2ccc(NS(=O)(=O)c3ccc(C)cc3)cc2)ccc1OC(F)F	NR3A LBD binder 23
c1cc2c3c(cccc3c1)NC1(CCC3(CC1)Nc1cccc4cccc(c14)N3)N2	NadD block 51, NR3A LBD binder 18 (no result: UCH37 DUB inh)
Cc1nn(-c2ccccc2Cl)c(Cl)c1/C=N/Nc1cccc(C(=O)O)c1	NR3A LBD binder 10 (no result: UCH37 DUB inh)
O=[N+]([O-])/C=C/c1cn(Cc2ccc(Cl)cc2)c2ccccc12	UCH37 DUB inh 20
CC1(C)C(=O)OC(c2ccccc2)C(C)(C)C1=O (stereo not drawn)	none
CC(=NOCC(=O)OC(C)C(=O)Nc1ccc(C)c(S(=O)(=O)N2CCOCC2)c1)c1ccc2c(c1)OCO2 (stereo not drawn)	none (no result: ATG4B inh, SENP1 inh, NadD block, NR3A LBD binder)
Cn1cnnc1Sc1ccc(/C=C(\CCC(=O)O)c2nc3ccccc3s2)cc1[N+](=O)[O-]	none (no result: UCH37 DUB inh)
CC1CCN(Cc2c(C(=O)N/N=C/c3cc(Br)ccc3O)nnn2-c2nonc2N)CC1	NadD block 33.4, NR3A LBD binder 12.9 (no result: UCH37 DUB inh)
S=c1[nH]nc(-c2cccnc2)n1N=Cc1ccc(Br)s1	none (no result: ATG4B inh, SENP1 inh, NadD block, NR3A LBD binder)
CC1(C)Cc2c(sc(NC(=O)c3ccco3)c2C(=O)O)CO1	none
COc1ccc2oc(C(=O)N(C)Cc3ccc(OC(F)F)cc3)c(C)c2c1	NR3A LBD binder 13
CCOc1ccc(C=NNC(=O)c2[nH]c3ccc(C)cc3c2C)cc1	none (no result: ATG4B inh, SENP1 inh, NadD block, NR3A LBD binder)
O=C(Nc1cccc(Br)c1)c1cc2ccccc2o1	NR3A LBD binder 32
Cc1cc(C)n2nc(C)c(-c3ccccc3)c2n1	none
O=C(CCc1ccccc1)c1c(O)cc(O)cc1O	NR3A LBD binder 13
COc1cccc(/C=C/C(=O)c2ccc(NS(=O)(=O)c3ccc(C)cc3)cc2)c1	NR3A LBD binder 18
CC(=O)c1cc(C#N)c(SCc2ccccc2)nc1C	NR3A LBD binder 15
Cc1[nH]c(=O)[nH]c(=O)c1C=NNC(=O)[C@H](CC(C)C)NC(=O)OC(C)(C)C	none (no result: ATG4B inh, SENP1 inh, NadD block, NR3A LBD binder)
C/C(=N\N1CCN(c2ccccc2)CC1)c1ccc(O)cc1	NR3A LBD binder 10 (no result: UCH37 DUB inh)
CC(C)Oc1ccccc1C=Nn1nnnc1N	none (no result: ATG4B inh, SENP1 inh, NadD block, NR3A LBD binder)
O=C(C1CCC(=O)N(C2CCCC2)C1)N1CCC(Oc2cccc(F)c2)CC1 (stereo not drawn)	NR3A LBD binder 18
Cc1cccc(-c2cc(C(=O)NCc3ccccn3)c3ccccc3n2)c1	NR3A LBD binder 15.9
Cc1nc2ccccc2n1C(=NS(=O)(=O)c1ccccc1)c1ccccc1	none (no result: ATG4B inh, SENP1 inh, NadD block, NR3A LBD binder)
C(=Nn1cnnc1)c1nc2ccccc2[nH]1	none (no result: ATG4B inh, SENP1 inh, NadD block, NR3A LBD binder)
O=C(O)COc1ccccc1C=Nn1c(C2CCCCC2)n[nH]c1=S	none (no result: ATG4B inh, SENP1 inh, NadD block, NR3A LBD binder)
O=C(NN=Cc1cccnc1)c1ccc(Cl)c(Cl)c1	none (no result: ATG4B inh, SENP1 inh, NadD block, NR3A LBD binder)
COC(=S)NC(=NS(=O)(=O)c1ccc(Cl)cc1)c1ccccc1	none (no result: ATG4B inh, SENP1 inh, NadD block, NR3A LBD binder)
Cc1cc(/C=C2\SC(=S)NC2=O)c(C)n1-c1cccc(O)c1	NadD block 30
CC(=O)c1cccc(NC(=O)CSCc2ccc(Br)cc2)c1	NR3A LBD binder 23
CCn1c(=NC(=O)c2ccc(S(=O)(=O)N(C)C)cc2)sc2cccc(OC)c21	NR3A LBD binder 10
CCCC(C)n1[nH]c(=O)cc1N (stereo not drawn)	none
N=C1SCC(=O)N1N=Cc1ccccc1	none (no result: ATG4B inh, SENP1 inh, NadD block, NR3A LBD binder)
COc1cc(NC(=O)c2cccc(F)c2)ccc1NC(=O)c1cc2ccccc2o1	NR3A LBD binder 36
Nc1ccc(-c2cc(-c3cccc(N)c3)nc(-c3ccccc3)n2)cc1	NR3A LBD binder 22
O=C(NCCc1c[nH]c2ccccc12)c1ccc2nc[nH]c2c1	NR3A LBD binder 27
Cc1cc(NC(=O)c2ccc3c(c2)OCCO3)ccc1NC(=O)c1cc2ccccc2o1	NR3A LBD binder 15
Cn1c(C(=O)NCCc2c[nH]c3ccccc23)cc2sccc21	NR3A LBD binder 16
Cc1ccc(/C(O)=C2/C(=O)C(=O)N(CCN3CCOCC3)C2c2cccs2)cc1 (stereo not drawn)	UCH37 DUB inh 24
CN(C)c1nc(N/N=C\c2ccc(Cl)c([N+](=O)[O-])c2)nc(Nc2ccc(F)cc2)n1	NR3A LBD binder 30 (no result: UCH37 DUB inh)
Cc1cc(C)c(/C=N/NC(=O)c2nnn(-c3nonc3N)c2CN2CCC(C)CC2)c(C)c1	none (no result: UCH37 DUB inh)
COc1ccccc1C(=O)NN=C/C(C)=C/c1ccccc1	none (no result: ATG4B inh, SENP1 inh, NadD block, NR3A LBD binder)
